Reference: ChEMBL document CHEMBL4673249, “Anticancer Effects of Honokiol via Mitochondrial Dysfunction Are Strongly Enhanced by the Mitochondria-Targeting Carrier Berberine” (J Med Chem, 2020)
The source made the active and inactive calls. No cut-off for these calls is given here.

How the values were obtained:
A2780 [1] = experiment: Antiproliferative activity against human A2780 cells assessed as reduction in cell viability after 48 hrs by MTT assay; format: functional, cell-based; details: A2780, 48 h
Method in brief: (§1)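 Cell lines grown at 37 °C in 5% CO2: A2780, A549, HL7702 and PC3 in RPMI 1640; HT29 in McCoy's 5A; HepG2 and PANC-1 in DMEM; all media with 10% FBS and penicillin/streptomycin. Cells seeded and left overnight, then exposed to compound for 48 h. MTT (5 mg/mL solution) added for 4 h at 37 °C, formazan dissolved in DMSO, absorbance read at 570 nm. IC50 taken from viability; run in triplicate.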

[2] = Drug uptake in human HepG2 cells mitochondria at 5 uM after 12 hrs by HPLC analysis; format: ADME; details: hepg2, 12 h
Method in brief: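 HepG2 cells given 5 μM for 12 h, then homogenized in mitochondrial extraction reagent. Spun at 600 g, 4 °C, 10 min; supernatant spun again at 11000 g, 4 °C, 10 min, and the pellet taken as mitochondria. Drug content by HPLC on a C18 column with methanol–0.1% acetic acid (80:20), detection at 265 nm. Run thrice.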

HepG2 [3] = experiment: Induction of apoptosis in human HepG2 cells assessed as early apoptotic cells at 4 uM after 24 hrs by annexin V/propidium iodide staining based flow cytometric analysis (reference value: 1.29%); format: functional
HepG2 [4] = experiment: Induction of mitochondrial morphological changes in human HepG2 cells assessed as dilation of mitochondria at 3 uM measured after 12 hrs by MitoTracker red CMXRos by confocal microscopic method; format: functional, cell-based
Method in brief: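 HepG2 cells stained with MitoTracker Red CMXRos; fluorescence and phase-contrast images taken by laser confocal microscopy.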

A549 = experiment: Induction of morphological changes in human A549 cells assessed as accumulation of cytoplasmic vacuoles at 4 uM after 24 hrs by optical microscopic method; format: functional, cell-based
HepG2 [5] = experiment: Induction of apoptosis in human HepG2 cells assessed as viable cells at 4 uM after 24 hrs by annexin V/propidium iodide staining based flow cytometric analysis (reference value: 95.3%); format: functional; details: read-out: Activity
L02 [6] = experiment: Antiproliferative activity against human L02 cells assessed as reduction in cell viability after 48 hrs by MTT assay; format: cell-based; details: L02, 48 h; method in brief: as §1
HepG2 [7] = experiment: Induction of apoptosis in human HepG2 cells assessed as necrotic cells at 2 uM after 24 hrs by annexin V/propidium iodide staining based flow cytometric analysis (reference value: 0.11%); format: functional
HepG2 (Homo sapiens) = experiment: Induction of morphological changes in human HepG2 cells assessed as accumulation of cytoplasmic vacuoles at 4 uM after 24 hrs by optical microscopic method
HepG2 [8] = experiment: Induction of cell death in human HepG2 cells assessed as reduction in cell viability after 24 hrs in presence of z-VAD-fmk by MTT assay; format: functional, cell-based
Method in brief: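 HepG2 cells pretreated with 20 μM z-VAD-fmk for 2 h, then exposed to a range of doses. Viability measured by MTT: 4 h at 37 °C, formazan in DMSO, absorbance at 570 nm.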

HepG2 [9] = experiment: Induction of apoptosis in human HepG2 cells assessed as late apoptotic cells at 4 uM after 24 hrs by annexin V/propidium iodide staining based flow cytometric analysis (reference value: 3.22%); format: functional
HepG2 [10] = experiment: Induction of autophagy in human HepG2 cells assessed as effect on LC3-2 protein expression at 3 uM after 24 hrs by Western blot analysis; format: functional, cell-based
Method in brief: (§2)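 HepG2 cells lysed in RIPA on ice for 20 min; protein measured by BCA. Lysates run on 10% SDS-PAGE and transferred to PVDF. Membranes blocked in 5% nonfat milk/TBST for 2 h, incubated with primary antibodies overnight at 4 °C, then HRP secondary antibody; bands detected by ECL.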

A2780 [11] = experiment: Induction of morphological changes in human A2780 cells assessed as accumulation of cytoplasmic vacuoles at 4 uM after 24 hrs by optical microscopic method; format: functional, cell-based
HepG2 [12] = experiment: Induction of apoptosis in human HepG2 cells assessed as late apoptotic cells at 4 uM after 24 hrs in presence of z-VAD-fmk by annexin V/propidium iodide staining based flow cytometric analysis (reference value: 6.21%); format: functional
HepG2 [13] = experiment: Induction of apoptosis in human HepG2 cells assessed as decrease in pro-caspase 12 protein expression at 1 to 4 uM after 24 hrs by Western blot analysis; format: functional, cell-based; details: dose 1-4 µM; method in brief: as §2
HepG2 [14] = experiment: Induction of apoptosis in human HepG2 cells assessed as necrotic cells at 1 uM after 24 hrs by annexin V/propidium iodide staining based flow cytometric analysis (reference value: 0.11%); format: functional
HepG2 [15] = experiment: Induction of apoptosis in human HepG2 cells assessed as early apoptotic cells at 4 uM after 24 hrs in presence of z-VAD-fmk by annexin V/propidium iodide staining based flow cytometric analysis (reference value: 0.86%); format: functional
HepG2 [16] = experiment: Induction of apoptosis in human HepG2 cells assessed as early apoptotic cells at 2 uM after 24 hrs by annexin V/propidium iodide staining based flow cytometric analysis (reference value: 1.29%); format: functional
HepG2 [17] = experiment: Induction of mitochondrial dysfunction in human HepG2 cells assessed as increase in MPTP opening at 1 to 4 uM after 24 hrs by JC-1 staining based flow cytometric analysis; format: functional, cell-based; details: dose 1-4 µM
PANC-1 = experiment: Antiproliferative activity against human PANC1 cells assessed as reduction in cell viability after 48 hrs by MTT assay; format: functional, cell-based; details: PANC-1, 48 h; method in brief: as §1
HepG2 [18] = experiment: Induction of cell death in human HepG2 cells at 3 uM after 24 hrs in presence of 3-MA by MTT assay; format: functional, cell-based
Method in brief: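 HepG2 cells given 3 μM for 24 h together with CQ (10 μM) or 3-MA (1 mM). Viability measured by MTT with absorbance read at 570 nm.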

HepG2 [19] = experiment: Induction of mitochondrial dysfunction in human HepG2 cells assessed as dispersive puncta formation at 2 to 4 uM after 12 hrs by calcein-AM staining based fluorescence microscopic analysis; format: functional, cell-based; details: dose 2-4 µM
Method in brief: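 HepG2 cells in glass-bottom plates treated for 12 h. Co-loaded with 1.5 μM calcein-AM and 5 mM CoCl2 in DMEM at 37 °C for 20 min; CoCl2 quenches cytosolic calcein. Washed three times with PBS and imaged by fluorescence microscopy through a 525-nm bandpass filter.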

HepG2 [20] = experiment: Induction of morphological changes in human HepG2 cells assessed as accumulation of cytoplasmic vacuoles at 4 uM after 24 hrs by optical microscopic method; format: functional, cell-based
Method in brief: (§3)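 Cells grown at 37 °C, 5% CO2 in media with 10% FBS and penicillin/streptomycin, then treated with compound. Cytoplasmic vacuoles judged by optical microscopy. Time course at 4 μM, or 10 h exposure across increasing concentrations.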

HepG2 [21] = experiment: Induction of morphological changes in human HepG2 cells assessed as accumulation of vacuoles at 3 uM after 24 hrs in presence of CQ by microscopic method; format: functional, cell-based
Method in brief: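 HepG2 cells given 3 μM compound for 24 h with chloroquine (10 μM) or 3-methyladenine (1 mM). Vacuolization and viability examined, viability by MTT.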

L02 [22] = experiment: Induction of morphological changes in human L02 cells assessed as accumulation of cytoplasmic vacuoles at 4 uM after 24 hrs by optical microscopic method; format: cell-based; details: l02, 24 h; method in brief: as §3

IC50 (A2780 [1]): 2.22 µM
Drug uptake [2]: 66.3 µM
IC50 (PANC-1): 3.34 µM
Activity (L02 [22]): Active
Structure (SMILES): C=CCc1ccc(O)c(-c2ccc(OCCCCCc3c4[n+](cc5c(OC)c(OC)ccc35)CCc3cc5c(cc3-4)OCO5)c(CC=C)c2)c1.[I-]
Activity (HepG2 [3]): 7.91%
Activity (HepG2 [4]): Active
Activity (A549): Active
viability at 4 µM (HepG2 [5]): 73.3%
IC50 (L02 [6]): 4.61 µM
Activity (HepG2 [7]): 0.13%
Activity (HepG2 (Homo sapiens)): Active
Activity (HepG2 [8]): Active
Activity (HepG2 [9]): 17.6%
Activity (HepG2 [10]): inactive
Activity (A2780 [11]): Active
Activity (HepG2 [12]): 19.9%
Activity (HepG2 [13]): Active
Activity (HepG2 [14]): 0.2%
Activity (HepG2 [15]): 6.59%
Activity (HepG2 [16]): 3.03%
Activity (HepG2 [17]): Active
Activity (HepG2 [18]): Active
Activity (HepG2 [19]): Active
Activity (HepG2 [20]): Active
Activity (HepG2 [21]): Active
